This note sets out measurements from ChEMBL document CHEMBL1133895, “1,4-Disubstituted imidazoles are potential antibacterial agents functioning as inhibitors of enoyl acyl carrier protein reductase (FabI)” (Bioorg Med Chem Lett, 2001).

In brackets after ≈: the same amount, converted by molar mass. A value given as a limit tells only on which side of the number the result lay.

Test [1] addresses T1, Enoyl-[acyl-carrier-protein] reductase [NADH] FabI (Escherichia coli K-12, UniProt P0AEK4).
T1 sequence (P0AEK4 whole entry): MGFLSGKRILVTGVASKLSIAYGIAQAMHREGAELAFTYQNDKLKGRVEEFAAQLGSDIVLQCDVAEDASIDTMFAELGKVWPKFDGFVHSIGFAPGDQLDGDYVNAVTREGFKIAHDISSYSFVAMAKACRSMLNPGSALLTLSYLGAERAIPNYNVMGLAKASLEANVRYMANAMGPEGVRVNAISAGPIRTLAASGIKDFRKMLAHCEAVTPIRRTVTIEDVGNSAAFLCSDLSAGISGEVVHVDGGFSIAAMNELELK
Briefly: Evaluated for inhibition of enoyl acyl carrier protein reductase (FabI) in Escherichia coli.

Test [2] concerns the target T2, Enoyl-[acyl-carrier-protein] reductase [NADPH] FabI (Staphylococcus aureus, UniProt Q6GI75).
T2 sequence (Q6GI75 whole entry): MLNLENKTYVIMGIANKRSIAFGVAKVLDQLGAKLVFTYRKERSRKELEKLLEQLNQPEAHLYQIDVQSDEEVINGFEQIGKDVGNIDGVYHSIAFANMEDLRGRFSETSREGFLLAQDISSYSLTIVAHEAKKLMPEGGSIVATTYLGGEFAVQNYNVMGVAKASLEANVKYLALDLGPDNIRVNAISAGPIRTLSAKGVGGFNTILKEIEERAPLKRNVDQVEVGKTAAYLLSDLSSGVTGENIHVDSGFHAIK
Briefly: Evaluated for inhibition of enoyl acyl carrier protein reductase (FabI) in Staphylococcus aureus.

The target in test [3] is T1, Enoyl-[acyl-carrier-protein] reductase [NADH] FabI. The test is described as follows: Evaluated for inhibition of enoyl acyl carrier protein reductase (FabI) of Escherichia coli in the presence of NADH using crotonoyl CoA as substrate. A digest of the protocol:
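Cloned, overexpressed, purified E. coli FabI (usually 60 nM) in 100 mM NaADA pH 6.5, 4% glycerol, 0.25 mM crotonoyl CoA, 50 µM NADH; inhibitor typically 0.01-10 µM. NADH consumption followed at 340 nm, 20 min, 30 °C; initial velocities from tangent at t = 0 of exponential fit; IC50 from 4-parameter fit, mean ± SD of duplicates.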

Another test concerns Staphylococcus aureus. Briefly: Antibacterial activity against Staphylococcus aureus Oxford. It counts as functional.
In test [4] the target is T2, Enoyl-[acyl-carrier-protein] reductase [NADPH] FabI. The test is described as follows: Evaluated for inhibition of enoyl acyl carrier protein reductase (FabI) of Staphylococcus aureus in the presence of NADH using crotonoyl CoA as substrate.
For another test, the system named is Moraxella catarrhalis. Briefly: Antibacterial activity against Moraxella catarrhalis 1502. It counts as functional.

Turning to `Cc1ccccc1Cn1cnc(-c2ccsc2)c1`, the results for the IC50 in test [1] and in test [2] were 65.4 µM and 36.5 µM, respectively.

With `Cc1ccc(Cn2cnc(-c3cccs3)c2)cc1`, the IC50 (commonly the concentration that gives 50% inhibition) in test [3] came to 13.7 µM; in test [4] it was 1.24 µM. The MIC (usually the smallest concentration in the dilution series that meets the test's criterion for growth inhibition) with Staphylococcus aureus is 128 µg/mL (≈ 503 µM).

For the compound `COc1ccc(-c2cn(Cc3ccc(C)cc3)cn2)cc1`, the IC50 stood at 3.92 µM in test [1] and 0.36 µM in test [2]. Also, the MIC was found to be 32 µg/mL (≈ 115 µM) against Moraxella catarrhalis and 8 µg/mL (≈ 28.7 µM) against Staphylococcus aureus.

On to `Cc1ccc(Cc2coc(-c3ccsc3)n2)cc1`, for which the IC50 in test [1] and in test [2] was more than 100 µM in each case.

Regarding `COc1ccc(-c2c[nH]c(Cc3ccc(C)cc3)n2)cc1`, the figures for the IC50 in test [1] and in test [2] were more than 100 µM and 66.2 µM, respectively.

With `FC(F)(F)c1ccc(-c2cn(Cc3ccccc3)cn2)cc1`, in test [2], the IC50 is more than 100 µM.

For the compound `c1ccc(-c2ccc(Cn3cnc(-c4ccsc4)c3)cc2)cc1`, the values for the IC50 in test [1] and in test [2] were 1.18 µM and 7.66 µM, respectively.

On to `COc1ccc(Cn2cnc(-c3ccsc3)c2)cc1`, for which the IC50 in test [1] came out at 9.4 µM; in test [2] it was 1.9 µM. Also, the results for the MIC against Moraxella catarrhalis and in the test with Staphylococcus aureus were 64 µg/mL (≈ 237 µM) and 16 µg/mL (≈ 59.2 µM), respectively.

Turning to `Oc1cc(Cl)ccc1Oc1ccc(Cl)cc1Cl` [TRICLOSAN], the values for the MIC against Moraxella catarrhalis and against Staphylococcus aureus were 0.06 µg/mL (≈ 0.207 µM) and 0.03 µg/mL (≈ 0.104 µM), respectively.

Consider `Nc1ccc(Cn2cnc(-c3ccsc3)c2)cc1`, for which the IC50 came out at 5.14 µM in test [1] and 2.03 µM in test [2]. Moreover, the MIC in the test on Moraxella catarrhalis and in the test on Staphylococcus aureus was more than 64 µg/mL each time.

In the case of `O=[N+]([O-])c1cccc(Cn2cnc(-c3ccsc3)c2)c1`, the IC50 in test [1] came to 26.9 µM; in test [2] it was 14.7 µM.

As to `Cc1ccc(Cc2noc(-c3ccsc3)n2)cc1`, the IC50 is more than 100 µM in test [1] and 51 µM in test [2].

For `c1ccc(C[C@H]2COC(c3ccsc3)=N2)cc1`, the IC50 in test [1] and in test [2] was more than 100 µM each time.

In the case of `COc1ccc(-c2cn(Cc3ccc(C(F)(F)F)cc3)cn2)cc1`, the half-inhibitory concentration (IC50) was 28.3 µM in test [1] and 4.07 µM in test [2].

For the compound `c1ccc(C[C@@H]2COC(c3ccsc3)=N2)cc1`, the IC50 in test [1] and in test [2] was more than 100 µM in each case.

In the case of `Cc1ccc(Cn2cnc(-c3ccsc3)c2)cc1`, the IC50 in test [1] was 6.44 µM; in test [2] it was 0.25 µM. For the same compound, the minimum inhibitory concentration (MIC) in the test on Moraxella catarrhalis came to 32 µg/mL (≈ 126 µM); with Staphylococcus aureus, 8 µg/mL (≈ 31.5 µM).

Regarding `Cc1ccc(Cc2nc(-c3ccsc3)no2)cc1`, the figures for the IC50 in test [1] and in test [2] were more than 100 µM and 50.7 µM, respectively.

Regarding `Cn1cnc(-c2ccsc2)c1`, the IC50 in test [2] is more than 100 µM.

Regarding `Cc1cccc(Cn2cnc(-c3ccsc3)c2)c1`, the IC50 in test [1] stood at 12.2 µM; in test [2], 4.24 µM. Also, the minimal inhibitory concentration (MIC) against Moraxella catarrhalis was 32 µg/mL (≈ 126 µM); against Staphylococcus aureus it was more than 64 µg/mL.

With `COc1ccc(-c2cn(Cc3ccccc3)cn2)cc1`, the IC50 in test [1] is 5.28 µM; in test [2] it was 1.13 µM. The MIC against Moraxella catarrhalis and against Staphylococcus aureus was 64 µg/mL (≈ 242 µM) throughout.

For `O=C(O)c1cccc(Cn2cnc(-c3ccsc3)c2)c1`, the IC50 in test [1] and in test [2] was more than 100 µM each time.

In test [2], `Cc1ccc(Cn2cnc(-c3cccc(Cl)c3Cl)c2)cc1` returned an IC50 of more than 10 µM.
